ZTA counter: counter-screen for EBNA-1 inhibitors: inhibitors of Epstein-Barr virus ZTA; actives 0.15% (n = 320,000); ZTA-DNA binding, fluorescence polarization; AID 2234; P03206; inhibition, % at 11 µM; in the data active = inhibition above about 33%
PfGluPho inh: PfG6PD (Plasmodium falciparum) enzyme inhibition | PfGluPho enzyme, NADPH resazurin-diaphorase fluorescence | inhibition, % at 20 µM | actives 0.78% (n = 350,000);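 active = inhibition reaching at least a set limit at 20 µM in the primary screen, cut at about 59% in these data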;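 note: 0% = DMSO wells with substrate and 100% = DMSO wells lacking glucose-6-phosphate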
EBNA-1 inhibitor: blocks EBNA-1 binding to DNA; EBNA-1 DNA binding, fluorescence polarization; inhibition, % at 14.8 µM; actives 0.34% (n = 300,000); AID 1950; in the data active = inhibition above about 28%
M18AAP inhibitor: PfM18AAP enzyme inhibition; recombinant PfM18AAP, H-Glu-NHMec fluorogenic cleavage; inhibition, % at 7.35 µM; actives 1.2% (n = 290,000);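 active = inhibition above the campaign mean inhibition over all tested compounds plus 3 SD, cut at about 28% in these data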;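 note: 0% = plate median of test compound wells and 100% = 2 mM ZnCl2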
UBC13 inh: human UBC13 polyubiquitination inhibition; actives 0.47% (n = 330,000); inhibition, % at 20 µM; P61088; UBC13 polyubiquitin chain formation, TR-FRET; AID 485273; in the data active = inhibition above about 45%, passing the limit was not always enough
Apaf-1 inh: inhibitors of human Apaf-1 apoptosome; reconstituted apoptosome caspase-3 activity, DEVD-Rh110 fluorescence; inhibition, % at 20 µM; actives 0.71% (n = 330,000); AID 489030; active = inhibition of at least 40% at 20 µM;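 note: plate controls were DMSO wells for no effect and DEVD-CHO caspase inhibitor wells for full effect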
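Material: reconstituted apoptosome with Apaf-1, cytochrome c, caspase-9, procaspase-3, dATP / Buffer or medium: pH 7.5 Hepes buffer with CHAPS, BSA, DTT / Also added: cytochrome c with DEVD-Rh110 / Schedule: compound with Apaf-1, dATP, procaspase-3 30 min, then 50 min reaction, room temperature / Technique: rhodamine 110 fluorescence at Ex 480/Em 540 nm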
EBNA-1 inh conf: EBNA-1 (EBV) inhibition, confirmation; shares compounds with EBNA-1 inhibitor; inhibition, % at 14.8 µM; actives 35% (n = 830); Recombinant EBNA-1 DBD, Cy5-DNA fluorescence polarization;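 active = mean inhibition across replicates above a set limit taken from the earlier primary screen, cut at about 28% in these data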;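 note: plate controls were EBNA-1 protein with DMSO for no effect and wells lacking EBNA-1 for full effect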
ZTA counter trip: blocks Epstein-Barr virus ZTA in triplicate, EBNA-1 counter-screen; shares compounds with EBNA-1 inhibitor; Zta-ZRE DNA binding, Cy5 fluorescence polarization; inhibition, % at 11.1 µM; 830 tested, under 10 active; AID 2328;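 active = mean inhibition over triplicates above a set limit taken from the primary EBNA-1 screen, cut at about 37% in these data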;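 note: purified full length Zta protein with Cy5 labeled ZRE DNA probe; 0% = Zta with DMSO and 100% = wells lacking Zta protein; inhibitors lower polarization by freeing the labeled DNA probe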
* hit, by the source's call; / = no result given; + = active, no number; ! = not confirmed by another sample. Compounds with a hit are over-represented: about 2.9% of the library has one in this group of screens.

SMILES	ZTA counter	PfGluPho inh	EBNA-1 inhibitor	M18AAP inhibitor	UBC13 inh	Apaf-1 inh	EBNA-1 inh conf	ZTA counter trip
Cc1ccc(S(=O)(=O)N2CCCN(C)c3nc4ccccc4nc32)cc1	-15	-1	/	/	2	2	/	/
NS(=O)(=O)c1ccc2nc(NC(=O)c3ccncc3)sc2c1	-3	12	-4	9	-3	5	/	/
O=c1[nH]cc(S(=O)(=O)N2CCN(c3cccc(C(F)(F)F)c3)CC2)c(=O)[nH]1	-7	-20	31*	/	5	-6	-5	4
Cc1ccc2oc(-c3cccc(NC(=O)Cc4cccs4)c3)nc2c1	7	-9	34*	0	0	-7	14	-3
Cc1cc(SCc2ccc(Cl)c(Cl)c2)nc(=O)[nH]1	14	3	0	0	4	10	/	/
CC(=O)c1c(O)cc(C)n(-c2ccc(F)cc2)c1=O	6	-5	2	-5	-4	-7	/	/
COc1ccc(NC(=O)Nc2ccccc2F)cc1Cl	-22	5	89*	4	9	-5	22	14
COc1cc2sc(-c3ccccc3OC)c(-c3ccc(OCCN4CCOCC4)cc3)c2cc1OC	/	13	/	/	/	27	/	/
COc1ccc(CN(CCN(C)C)c2ccccn2)cc1	31	-5	+!	-2	-3	6	8	8
CC(=O)Nc1ccc(NC(=O)c2cc(=O)c3cc(C)c(C)cc3o2)cc1	0	9	73*	-11	-4	-2	35*	2
O=[N+]([O-])c1ccc(C[n+]2cc(-c3ccc(Cl)c(Cl)c3)n3c2CCCCC3)cc1	-6	9	33*	-8	10	4	0	10
Cc1cccc(N(C(=O)c2snc(C(N)=O)c2N)C(C(=O)NCC2CCCO2)c2ccc(N(C)C)cc2)c1C (stereo unspecified)	14	2	40*	1	9	24	97*	10
Nc1nc2c(C(=O)N3CCOCC3)nnn2c2ccccc12	4	-7	0	2	11	3	/	/
CC1CC(C)(C)NC(=S)N1CCCC(=O)NCc1ccccc1 (stereo unspecified)	-8	-4	-3	-3	4	-24	/	/
COC(=O)[C@H](Cc1ccccc1)NC(=O)O[C@H]1C(=O)c2ccc(OC)cc2O[C@@H]1c1ccc2c(c1)OCO2	-24	12	29*	1	7	12	0	2
CC(C)NC(=O)C1CC(=O)N(c2ccc(F)c(Cl)c2)C1 (stereo unspecified)	-18	-11	32*	-2	3	6	4	6
CCc1ccc2nc(Nc3nc(COC)cc(=O)[nH]3)nc(C)c2c1	1	-5	8	-5	1	-6	/	/
CCn1cc(/C=N/NC(=O)c2cc3c(ccc4ccccc43)o2)c2ccccc21	-2	23	62*	1	-8	17	8	10
CN1CCN(c2ccc(NC(=O)c3cc([N+](=O)[O-])ccc3N3CCOCC3)cc2)CC1	-8	-4	-2	-10	-17	11	/	/
COc1cc(C(C)=O)ccc1OCC(=O)OC(C)C(=O)c1ccc(F)cc1 (stereo unspecified)	/	-58	/	/	3	-5	/	/
N#Cc1ccsc1NC(=O)COC(=O)c1cc2ccccc2cc1O	8	-2	48*	-2	-7	-5	14	5
COc1cccc(NC(=O)CN(C)C(=O)Cn2cnc3ccccc3c2=O)c1	9	-9	-12	/	-3	0	/	/
Nc1nnc(SCC(=O)c2ccccc2)s1	-2	5	-22	15	-8	2	/	/
Cc1ccc(S(=O)(=O)/N=C2\C=C(NS(=O)(=O)c3ccccc3)C(=O)c3ccccc32)cc1	/	14	/	/	/	/	/	/
Cc1ccccc1NC(=O)Cc1nc(COC(=O)c2cc(Cl)ccc2O)cs1	-7	6	33*	-2	16	17	10	5
SMILES	ZTA counter	PfGluPho inh	EBNA-1 inhibitor	M18AAP inhibitor	UBC13 inh	Apaf-1 inh	EBNA-1 inh conf	ZTA counter trip
C=CCn1c(SCC(=O)NCc2ccco2)nc2sc(C)c(C)c2c1=O	-13	22	42*	3	0	3	14	6
COC(=O)NC(=S)Nc1ccc(Oc2ccc(Cl)cc2)c(Cl)c1	8	56	-5	-10	4	-1	/	/
Cn1c(N)c(C(=O)COC(=O)CSc2cccc3cccc(Cl)c23)c(=O)n(C)c1=O	6	-1	32*	5	2	-8	46*	22
COc1ccc(C(=O)NC2CC3CCCC(C2)N3Cc2ccccc2)c(OC)c1 (stereo unspecified)	-11	-3	-4	3	10	3	/	/
Cc1nc(Nc2cccc(Cl)c2)c2oc3ccccc3c2n1	4	31	29*	-6	17	13	-4	11
O=C(Nn1cnnc1)c1ccccc1F	-22	-5	-20	25	-2	0	/	/
Cc1ccc(NC(=O)c2sc3ncn(CC(=O)N4CCN(c5ccccn5)CC4)c(=O)c3c2C)cc1Cl	-13	12	31*	7	26	28	-3	-1
Cc1cc(C(=O)COc2ccc(Br)cc2F)c(C)n1CC1CCCO1 (stereo unspecified)	/	0	/	/	/	/	/	/
N#Cc1c(-c2cccs2)cc(C2CC2)nc1SCC(N)=O	0	25	36*	-1	4	3	31*	3
CCN(CC)C(=O)NC1CCCCCCC1	-13	-5	-17	3	-7	5	/	/
C(=N\Nc1nc(N2CCCC2)nc(N2CCCC2)n1)/c1ccccc1OCc1ccccc1	-16	-7	38*	-9	-3	27	24	-2
CCn1c(COc2ccccc2C)nnc1SCC(=O)Nc1cc(C)on1	0	-26	50*	1	-3	-3	3	13
Cc1ccc(S(=O)(=O)N2CCOCC2)cc1C(=O)N1CC(C)OC(C)C1 (stereo unspecified)	-10	-9	-14	/	-6	3	/	/
O=C(Nc1ccon1)c1csc2ccccc12	5	2	1	1	8	-20	/	/
Cc1csc(NC(=O)CSc2nc3sc(C)c(C)c3c(=O)[nH]2)n1	4	48	53*	0	-4	8	-2	-13
N#Cc1c2c(c(NCc3cccnc3)n3c1nc1ccccc13)CCC2	2	-3	77*	13	-10	7	31*	4
